This passage reports Activity results from ChEMBL document CHEMBL1165892, “Cell cycle disruption and apoptotic activity of 3-aminothiazolo[3,2-a]benzimidazole-2-carbonitrile and its homologues” (2010).

Activity calls are given as the source filed them. No cut-off for these calls is given here.

In assay [1] the test system is MDA-MB-231. As to the kind of experiment: Cell cycle arrest in human MDA-MB-231 cells assessed as accumulation at G2/M phase at 100 uM after 24 hrs using propidium staining by flow cytometry. It counts as functional. The procedure, abridged: (§1)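 MDA-MB-231 cells were grown in RPMI 1640 with 100 ml/l FBS, 100 U/ml penicillin and 100 U/ml streptomycin. They were seeded in 60 mm dishes and held 24 h at 37 °C in humidified 50 ml/l CO₂. Cells were exposed for 24, 48 or 72 h, then resuspended in 50 mM Na citrate with propidium iodide for 30 min. DNA content was read by flow cytometry and phase percentages derived from histograms. Data are representative of three independent experiments.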

The test system of assay [2] is MDA-MB-231. As to the kind of experiment: Cell cycle arrest in human MDA-MB-231 cells assessed as accumulation at G2/M phase at 100 uM after 48 hrs using propidium staining by flow cytometry. It counts as functional. The gist of the method: as §1
Assay [3] has as its system MDA-MB-231. In words: Cell cycle arrest in human MDA-MB-231 cells assessed as accumulation at G2/M phase at 100 uM after 72 hrs using propidium staining by flow cytometry. It counts as functional. The procedure, abridged:
as §1

The test system of assay [4] is MDA-MB-231. As to the kind of experiment: Cell cycle arrest in human MDA-MB-231 cells decrease of cells at G1 phase at 100 uM after 24 to 72 hrs using propidium staining by flow cytometry. In kind it is functional, cell-based. The gist of the method:
as §1

Assay [5] concerns MDA-MB-231. In words: Cell cycle arrest in human MDA-MB-231 cells assessed as accumulation at S phase at 100 uM after 24 to 72 hrs using propidium staining by flow cytometry. In kind it is functional, cell-based. The procedure, abridged: as §1
Assay [6] concerns MDA-MB-231. As to the kind of experiment: Induction of apoptosis in human MDA-MB-231 cells at 100 uM after 24 hrs using annexin V staining by flow cytometry. In kind it is functional. The gist of the method: (§2)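 MDA-MB-231 cells were cultured in RPMI 1640 with 100 ml/l FBS and penicillin/streptomycin, then exposed for 24, 48 or 72 h. Harvested cells were stained with annexin V-FITC plus PI using a commercial kit per the manufacturer. Flow cytometry read emission at 530 and […], 10,000 cells per determination. Quadrants scored normal, early apoptotic, late apoptotic and necrotic cells. Results are representative of three experiments.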

Assay [7] deals with MDA-MB-231. As to the kind of experiment: Induction of apoptosis in human MDA-MB-231 cells at 100 uM after 48 hrs using annexin V staining by flow cytometry. In kind it is functional. The procedure, abridged: as §2
In assay [8] the test system is MDA-MB-231. As to the kind of experiment: Induction of apoptosis in human MDA-MB-231 cells at 100 uM after 72 hrs using annexin V staining by flow cytometry. It counts as functional. The gist of the method: as §2
Assay [9] has as its system MDA-MB-231. As to the kind of experiment: Induction of apoptosis in human MDA-MB-231 cells at 100 uM using annexin V staining by flow cytometry. In kind it is functional, cell-based. The settings on record: TDE = time-dependent effect. The procedure, abridged: as §2
Assay [10] deals with MDA-MB-231. In words: Antiproliferative activity against human MDA-MB-231 cells at 100 uM after 48 hrs.

`CC(=O)Nc1c(C#N)sc2nc3ccccc3n12`: the Activity in [1] turned out to be 42%; in [2], 46.22%; in assay [3], 45.79%; in [6], 23.77%; in assay [7] it was 54.59%; in assay [8] it was 80%. The Activity result in assay [9] was “tde”. In addition, the result in assay [4], in assay [5] and in assay [10] was Active.
